# Screening results (PubChem BioAssay)
# This is a sample that favours compounds with a hit; in the whole collection about 2.9% have one here.
# Runt-CBFb FRET: Runt domain-CBFb interaction inhibition; Q01196+Q13951; Cerulean-Runt/Venus-CBFb FRET ratio 530/480, 1 h; inhibition, % at 20 µM; 220,000 tested, 0.46% active; AID 1496;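 active = inhibition over about 50% at 20 µM in the single-dose screen, limit read from the data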;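 note: 0% = DMSO wells and 100% = excess unlabeled CBFb competitor control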
#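 Reagent – Venus-CBFb binding partner, 100 nM · Assay system – Cerulean-tagged RUNX1 Runt domain (FRET donor) fusion protein · Input – 100 nM per protein · Incubation – two 1 h room-temperature incubations shielded from light · Measured by – FRET fluorescence · Medium – Tris buffer pH 7.5 with salts and BSA · Benchmarks – unlabeled CBFb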
# Wee1 degr inh: blocks degradation of human Wee1 kinase; P30291; 220,000 tested, 1.2% active; HeLa Luc-Wee1K328M stability, luciferase luminescence; 100% = proteasome inhibitor MG132 effect; reporter increase, % at 5 µM;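 active = activation above the mean of all tested compounds plus 3 SD, set per screening run, cut at about 8.8% in these data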;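 note: cells exposed to compound for 20 h before luminescence read; 0% = DMSO alone and 100% = MG132 at 30 µM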
# RanGTP-Imp inh: disruptors of Ran-importin-beta complex formation – biochemical, FRET, CFP-Ran, YFP-importin-beta, homogeneous, primary screen. cell-free CFP-Ran/YFP-importin-beta FRET ratio. inhibition, % (test concentration not listed). 300,000 tested, 1.1% active;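 active = more than half of the replicate wells show a fall in the fluorescence ratio signal beyond about 16%, limit read from the data, passing the limit was not always enough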;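 note: 0% = DMSO wells and 100% = Ran loaded with GDP instead of GTP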
# Runt-SMMHC FRET: inhibitors of human RUNX1 Runt domain binding to CBFb-SMMHC; Q01196+Q13951; inhibition, % at 20 µM; AID 1434; 220,000 tested, 0.74% active; Cerulean-Runt/Venus-CBFb-SMMHC FRET ratio 530/480, 1 h;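 active = mean inhibition across duplicate retests at 20 µM reaching about 50%, limit read from the data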;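 note: 0% = DMSO wells and 100% = wells with excess untagged CBFb-SMMHC; inhibitors lower the FRET ratio by blocking Runt binding to CBFb-SMMHC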
# AI-2 QS mod: modulates the Vibrio harveyi AI-2 quorum sensing system; activity change, % at 7.5 µM; 300,000 tested, 0.4% active; Vibrio harveyi JMH597 AI-2 luminescence/OD600 ratio, 9 h; hits give low values; strain lacks LuxN and CqsS sensors; 0 = neutral-control median; AID 2094; in the data active = activity change below about -75%, passing the limit was not always enough;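 note: luminescence divided by OD600 gain over 9 h not by final OD600 alone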
# proKLK7 act: activates the human kallikrein-7 zymogen | P49862 | purified proKLK7, EDANS-DABCYL substrate fluorescence; 100% is mature enzyme control, 0% vehicle | activation, % at 7 µM | 370,000 tested, 0.9% active | AID 652039;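 active = activation above the mean of all tested compounds plus 3 SD, computed per campaign excluding outliers beyond control limits, cut at about 13% in these data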
# Target sequence (P49862 whole entry, looked up): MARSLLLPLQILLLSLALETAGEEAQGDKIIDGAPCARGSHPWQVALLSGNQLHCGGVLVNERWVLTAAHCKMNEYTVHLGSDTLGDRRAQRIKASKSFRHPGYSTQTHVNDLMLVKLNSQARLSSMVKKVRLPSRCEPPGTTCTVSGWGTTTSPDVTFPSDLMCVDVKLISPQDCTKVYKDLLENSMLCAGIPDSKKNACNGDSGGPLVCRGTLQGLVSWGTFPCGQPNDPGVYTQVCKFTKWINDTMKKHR
# Wee1 degr conf: confirmation of human Wee1 degradation inhibitors. shares compounds with Wee1 degr inh. HeLa Luc-Wee1K328M degradation, luminescence; vehicle 0%, proteasome-blocked wells 100%. activation, % at 5 µM. 1,100 tested, 4% active; in the data active = activation above about 8.9%
# * marks the source's active call; other numbers are inactive results; ? = inconclusive; . = not tested or not shown.
SMILES,Runt-CBFb FRET,Wee1 degr inh,RanGTP-Imp inh,Runt-SMMHC FRET,AI-2 QS mod,proKLK7 act,Wee1 degr conf
Cc1ccc(NC2OC(C(O)CO)C(O)C2O)cc1[N+](=O)[O-] (configuration not stated),-1.3,-0.8,3.6,-7.3,9.4,0.0,.
COCCCNC(=O)Cn1cc(C(C)=O)c2ccccc21,0.7,-2.0,9.2,-2.0,35.8,-0.6,.
C=C(C)CNC(=S)N/N=C/c1c(F)cccc1F,-0.9,14.3*,-1.8,-0.6,6.0,-0.9,0.4
Cc1nc2ccccc2n1CCN1CCOCC1,-1.4,11.6*,4.6,-2.9,7.4,-0.2,-0.7
CCn1c(CSc2nc3ccccc3s2)nnc1SCC(N)=O,-0.7,15.6*,-4.1,2.8,11.8,1.0,1.9
CC1(C)c2ccccc2-n2c1cc1oc(=O)cc(O)c1c2=O,2.6,15.0*,1.5,-8.7,10.7,0.0,2.3
COc1ccccc1/C=C/C(=O)Nc1ccc2c(c1)CCC2,1.0,10.9*,1.6,1.6,3.9,-1.9,6.2
O=C(CNS(=O)(=O)c1ccc(Cl)c(C(F)(F)F)c1)NC1CCCCCC1,.,.,.,.,.,-0.3,.
Nc1c(C(=O)NCC2CCCO2)c2nc3ccccc3nc2n1/N=C/c1ccncc1 (configuration not stated),.,.,.,.,.,1.2,.
O=C(Cc1ccc(Cl)cc1)Nc1ccc(S(=O)(=O)Nc2cnc3ccccc3n2)cc1,-0.7,11.5*,-0.5,-0.3,37.4,0.9,0.8
CCOC(=O)c1c(Nc2ccccc2OCCOC)n[nH]c1C,-1.8,11.4*,1.5,3.0,20.2,0.0,0.0
CC(=O)Nc1ccc(S(=O)(=O)NC(C(=O)O)C(C)O)cc1 (configuration not stated),-0.7,2.3,0.9,0.2,5.5,0.3,.
Cc1ccc(C(=O)Nc2cccc3ccccc23)cc1,.,.,-1.7,.,0.0,-0.3,.
C/C(=N/NC(=O)c1ccc(O)cc1)c1cccc([N+](=O)[O-])c1,1.3,1.9,4.0,-0.8,0.8,0.0,.
COc1ccc2cc(C3CC(c4ccco4)=NN3S(=O)(=O)c3ccccc3)c(Cl)nc2c1 (configuration not stated),-2.5,16.5*,3.3,-2.9,1.4,-0.2,1.4
Cc1ccc2[nH]c(C(=O)NN=C3CCCCC3)c(-c3ccccc3)c2c1,-7.5,15.7*,-0.8,3.2,12.3,-5.0,4.2
CCOC(=O)CCc1c(C)c(C#N)c2nc3ccccc3n2c1-n1ccnc1,-10.0,2.0,?,60.5,31.4,0.2,.
Fc1ccccc1/C=N/Nc1ncnc2ccccc12,0.0,11.5*,1.9,0.2,41.0,0.3,2.9
COc1cc(NC(C)=O)ccc1-c1cc2ccccc2oc1=O,.,14.6*,-0.5,.,32.8,-1.1,-0.1
COc1ccccc1NC(=O)CNC(=O)c1ccc(F)cc1,1.4,10.9*,-5.3,0.9,6.0,-0.5,1.3
CCC(C)N(C(=O)COC(=O)CNC(=O)c1ccccc1F)C1CCS(=O)(=O)C1 (configuration not stated),-0.8,14.8*,3.6,-1.6,-15.0,-0.5,-1.3
N#CCSc1nc2ccccc2o1,0.8,-1.8,3.1,-4.0,14.7,0.8,.
O=C(COc1ccc([N+](=O)[O-])cc1)NNC(=O)c1cccs1,0.6,-3.1,2.9,-0.6,33.6,-0.3,.
CC(=O)c1cc2c(cc1F)C(C)(C)CCC2(C)C,.,.,.,.,.,-0.6,.
CCOC(=O)C1=C(O)C(=O)N(Cc2ccc(C(C)(C)C)cc2)CC1,-7.1,13.8*,2.1,-0.8,10.9,-0.1,1.3
Cc1cc(Oc2nc3c(C)cccn3c(=O)c2/C=C(\C#N)S(=O)(=O)c2ccccc2)ccc1Cl,-146.8,2.0,5.5,-121.5,9.4,0.8,.
